# Measured values from ChEMBL document CHEMBL5303300, “EUbOPEN Chemogenomics Library - Multiplex” (2023).
# Values joined by “and” are separate entries in the source; they are usually repeats but may differ in a detail not shown here. Equal values may be shown once.
# Experiments:
# U2OS = assay: Multiplex assay against U2OS; format: toxicity, cell-based; settings: human, number of replicates 2
# Summary of the method: (§1)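 Imaging took place on a CQ1 microscope at 37°C and 5% CO2 once compound had been added to live cells stained at seeding with Hoechst33342, BioTracker Green Microtubule Cytoskeleton Dye, MitoTracker Red and Annexin V Alexa Fluor 680. CellPathfinder machine-learning gating classed cells as Hoechst high-intensity objects or normal cells, classed normal cells as having healthy, pyknosed or fragmented nuclei, and classed pyknosed cells as mitotic or apoptotic. Tubulin, mitochondrial-mass and membrane-permeability phenotypes are per cents of the healthy-nucleus cells.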
# HEK-293T = assay: Multiplex assay against HEK293T; format: toxicity, cell-based; settings: human, number of replicates 2; summary of the method: as §1
# [1] = 24 h, 10 µM, compound concentration 10 uM
# [2] = 48 h, 1 µM, compound concentration 1 uM
# [3] = 48 h, 10 µM, compound concentration 10 uM
# [4] = 12 h, 1 µM, compound concentration 1 uM
# [5] = 12 h, 10 µM, compound concentration 10 uM
# [6] = 24 h, 1 µM, compound concentration 1 uM
smiles,measurement,setting,value
CCn1c(-c2nonc2N)nc2cncc(C(=O)N3CC[C@H](N)C3)c21.Cl,Population Fragmented Nuclei (%),U2OS; [1],17% and 8%
same,Population Healthy Nuclei (%),U2OS; [1],67% and 77%
same,Population Hoechst High Intensity Objects (%),U2OS; [1],0%
same,Population Membrane Permeable-Phenotype (%),U2OS; [1],2% and 3%
same,Population Mitochondria Different-Phenotype (%),U2OS; [1],0% and 1%
same,Population Mitotic Cells (%),U2OS; [1],44% and 42%
same,Population Normal (%),U2OS; [1],100%
same,Population Pyknosed Nuclei (%),U2OS; [1],15% and 14%
same,Population Tubulin-Different-Phenotype (%),U2OS; [1],79% and 89%
same,Population Apoptotic (%),U2OS; [2],60% and 82%
same,Population Healthy Nuclei (%),U2OS; [2],71% and 89%
same,Population Hoechst High Intensity Objects (%),U2OS; [2],0%
same,Population Membrane Permeable-Phenotype (%),U2OS; [2],7% and 1%
same,Population Mitochondria Different-Phenotype (%),U2OS; [2],2% and 0%
same,Population Mitotic Cells (%),U2OS; [2],40% and 17%
same,Population Normal (%),U2OS; [2],100%
same,Population Pyknosed Nuclei (%),U2OS; [2],9% and 6%
same,Population Tubulin-Different-Phenotype (%),U2OS; [2],76% and 81%
same,Population Apoptotic (%),U2OS; [3],75% and 74%
same,Population Fragmented Nuclei (%),U2OS; [3],15% and 5%
same,Population Healthy Nuclei (%),U2OS; [3],69% and 79%
same,Population Hoechst High Intensity Objects (%),U2OS; [3],0%
same,Population Membrane Permeable-Phenotype (%),U2OS; [3],3% and 4%
same,Population Mitochondria Different-Phenotype (%),U2OS; [3],0%
same,Population Mitotic Cells (%),U2OS; [3],25%
same,Population Normal (%),U2OS; [3],100% and 99%
same,Population Pyknosed Nuclei (%),U2OS; [3],15%
same,Population Tubulin-Different-Phenotype (%),U2OS; [3],68% and 91%
same,Population Apoptotic (%),HEK-293T; [4],31% and 33%
same,Population Fragmented Nuclei (%),HEK-293T; [4],2%
same,Population Healthy Nuclei (%),HEK-293T; [4],81% and 83%
same,Population Hoechst High Intensity Objects (%),HEK-293T; [4],7% and 5%
same,Population Membrane Permeable-Phenotype (%),HEK-293T; [4],4% and 1%
same,Population Mitochondria Different-Phenotype (%),HEK-293T; [4],10% and 8%
same,Population Mitotic Cells (%),HEK-293T; [4],68% and 66%
same,Population Normal (%),HEK-293T; [4],92% and 94%
same,Population Pyknosed Nuclei (%),HEK-293T; [4],16% and 14%
same,Population Tubulin-Different-Phenotype (%),HEK-293T; [4],33% and 38%
same,Total Cell Count,HEK-293T; [4],694 and 685
same,Population Apoptotic (%),HEK-293T; [5],21% and 43%
same,Population Fragmented Nuclei (%),HEK-293T; [5],2%
same,Population Healthy Nuclei (%),HEK-293T; [5],84% and 78%
same,Population Hoechst High Intensity Objects (%),HEK-293T; [5],5% and 4%
same,Population Membrane Permeable-Phenotype (%),HEK-293T; [5],1% and 0%
same,Population Mitochondria Different-Phenotype (%),HEK-293T; [5],12% and 15%
same,Population Mitotic Cells (%),HEK-293T; [5],78% and 56%
same,Population Normal (%),HEK-293T; [5],94% and 95%
same,Population Pyknosed Nuclei (%),HEK-293T; [5],13% and 19%
same,Population Tubulin-Different-Phenotype (%),HEK-293T; [5],38% and 31%
same,Total Cell Count,HEK-293T; [5],716 and 454
same,Population Apoptotic (%),HEK-293T; [6],46% and 37%
same,Population Fragmented Nuclei (%),HEK-293T; [6],3%
same,Population Healthy Nuclei (%),HEK-293T; [6],84% and 86%
same,Population Hoechst High Intensity Objects (%),HEK-293T; [6],6% and 5%
same,Population Membrane Permeable-Phenotype (%),HEK-293T; [6],2%
same,Population Mitochondria Different-Phenotype (%),HEK-293T; [6],2% and 3%
same,Population Mitotic Cells (%),HEK-293T; [6],53% and 62%
same,Population Normal (%),HEK-293T; [6],93% and 94%
same,Population Pyknosed Nuclei (%),HEK-293T; [6],11% and 9%
same,Population Tubulin-Different-Phenotype (%),HEK-293T; [6],12% and 20%
same,Total Cell Count,HEK-293T; [6],994 and 875
same,Population Apoptotic (%),HEK-293T; [1],30% and 53%
same,Population Fragmented Nuclei (%),HEK-293T; [1],2% and 1%
same,Population Healthy Nuclei (%),HEK-293T; [1],86% and 79%
same,Population Hoechst High Intensity Objects (%),HEK-293T; [1],8% and 7%
same,Population Membrane Permeable-Phenotype (%),HEK-293T; [1],1%
same,Population Mitochondria Different-Phenotype (%),HEK-293T; [1],12% and 16%
same,Population Mitotic Cells (%),HEK-293T; [1],69% and 46%
same,Population Normal (%),HEK-293T; [1],91% and 92%
same,Population Pyknosed Nuclei (%),HEK-293T; [1],10% and 18%
same,Population Tubulin-Different-Phenotype (%),HEK-293T; [1],36% and 34%
same,Total Cell Count,HEK-293T; [1],751 and 447
same,Population Apoptotic (%),HEK-293T; [2],9% and 19%
same,Population Fragmented Nuclei (%),HEK-293T; [2],9% and 8%
same,Population Healthy Nuclei (%),HEK-293T; [2],86% and 87%
same,Population Hoechst High Intensity Objects (%),HEK-293T; [2],10% and 9%
same,Population Membrane Permeable-Phenotype (%),HEK-293T; [2],3%
same,Population Mitochondria Different-Phenotype (%),HEK-293T; [2],0%
same,Population Mitotic Cells (%),HEK-293T; [2],90% and 80%
same,Population Normal (%),HEK-293T; [2],89% and 90%
same,Population Pyknosed Nuclei (%),HEK-293T; [2],3% and 4%
same,Population Tubulin-Different-Phenotype (%),HEK-293T; [2],11% and 10%
same,Total Cell Count,HEK-293T; [2],1942 and 1388
same,Population Apoptotic (%),HEK-293T; [3],51% and 57%
same,Population Fragmented Nuclei (%),HEK-293T; [3],7% and 3%
same,Population Healthy Nuclei (%),HEK-293T; [3],87% and 84%
same,Population Hoechst High Intensity Objects (%),HEK-293T; [3],11%
same,Population Membrane Permeable-Phenotype (%),HEK-293T; [3],2% and 1%
same,Population Mitochondria Different-Phenotype (%),HEK-293T; [3],4% and 7%
same,Population Mitotic Cells (%),HEK-293T; [3],48% and 42%
same,Population Normal (%),HEK-293T; [3],88%
same,Population Pyknosed Nuclei (%),HEK-293T; [3],5% and 12%
same,Population Tubulin-Different-Phenotype (%),HEK-293T; [3],28% and 30%
same,Total Cell Count,HEK-293T; [3],917 and 468
